Results as given in ChEMBL document CHEMBL1158140, “Abietane diterpenoids from Salvia pachyphylla and S. clevelandii with cytotoxic activity against human cancer cell lines” (2006).

What was measured:
Format in all cases: functional
T47D = experiment: Cytotoxicity against human T47D cells after 48 hrs by SRB assay
Procedure, shortened: (§1)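 RPMI 1640 with 5% heat-inactivated FCS and 2 mM L-glutamine, 37 °C, 5% CO2. Seeded per well at 6000 (SW1573, HBL-100), 7000 (A2780), 12 000 (WiDr) or 15 000 (T-47D). Triplicate, 1-100 µM from day 1 for 48 h; DMSO 0.25% v/v control. TCA-fixed, SRB OD 490 nm. Percentage growth from T0, T and control ODs gives GI50, mean ± SD of 3-5 experiments.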

WiDr = experiment: Cytotoxicity against human WiDr cells after 48 hrs by SRB assay; procedure, shortened: as §1
A2780 = experiment: Cytotoxicity against human A2780 cells after 48 hrs by SRB assay; conditions: A2780, 48 h; procedure, shortened: as §1
HBL-100 = experiment: Cytotoxicity against human HBL100 cells after 48 hrs by SRB assay; conditions: HBL-100, 48 h; procedure, shortened: as §1
SW1573 = experiment: Cytotoxicity against human SW1573 cells after 48 hrs by SRB assay; conditions: SW1573, 48 h; procedure, shortened: as §1

SMILES | GI50 (T47D) [µM] | GI50 (WiDr) [µM] | GI50 (A2780) [µM] | GI50 (HBL-100) [µM] | GI50 (SW1573) [µM]
CC(C)c1cc(C=O)c2c(c1O)OC(=O)[C@@]21CCCC(C)(C)[C@@H]1C=O [ROSMADIAL] | 48 | 59 | 36 | 26 | 32
CC(CO)c1cc2c(c(O)c1O)[C@@]13CCCC(C)(C)[C@@H]1C[C@@H]2OC3=O (stereo not given in full) | 35 | 28 | 3.6 | 3.6 | 9
CC(C)c1cc2c(c(O)c1O)[C@@]13CCCC(C)(C)[C@@H]1C[C@@H]2OC3=O [CARNOSOL] | 24 | 26 | 3.6 | 3.9 | 10
CC(C)c1cc2c(c(O)c1O)[C@@]13CCCC(C)(C)[C@@H]1[C@@H](O)[C@@H]2OC3=O [ISOROSMANOL] | > 100 | > 100 | 19 | 17 | 23
CC(C)C1=C[C@]2(O)CC[C@H]3C(C)(C)CCC[C@]3(C)C2=CC1=O | 82 | 83 | 19 | 26 | 29
COc1cc2c(cc1C(C)C)C(=O)C=C1C(C)(C)CCC[C@@]12C | 33 | 29 | 16 | 16 | 18
CC(C)c1cc2c(c(O)c1O)[C@@]13CCCC(C)(C)[C@@H]1C[C@@H]2OC3 | 32 | 32 | 5.4 | 4.6 | 22
CC(C)C1=C[C@@]23CC[C@H]4C(C)(C)CCC[C@]4(CO2)C3=C(O)C1=O [PACHYPHYLLONE] | 32 | 36 | 14 | 22 | 23
